Data as given in ChEMBL document CHEMBL4699391, “Conversion of amino acids to aryl/heteroaryl ethanol metabolites using human CYP2D6-expressing live baker''s yeast” (RSC Med Chem, 2020).
Calls of active or inactive are those of the source.

Experiments:
[1] = target: BDNF/NT-3 growth factors receptor (Homo sapiens) (UniProt Q16620); assay: Induction of TrkB activation in human SH-SY5Y cells assessed as increase in ERK1/2 phosphorylation at 5 nM after 4 hrs by Western blot analysis; format: cell-based; details: filed as activator
[2] = target: BDNF/NT-3 growth factors receptor (Homo sapiens) (UniProt Q16620); assay: Induction of TrkB activation in human SH-SY5Y cells assessed as increase in Akt phosphorylation at 5 nM after 4 hrs by Western blot analysis; format: cell-based; details: filed as activator
[3] = system: N2a; assay: Neuroprotective activity against corticosterone-induced neurotoxicity in mouse N2a cells assessed as increase in cell viability at 5 nM preincubated for 24 hrs followed by corticosterone addition and measured after 24 hrs; format: functional, cell-based; details: time 48.0 hrs
[4] = target: BDNF/NT-3 growth factors receptor (Homo sapiens) (UniProt Q16620); assay: Induction of TrkB activation in human SH-SY5Y cells assessed as increase in phosphorylated TrkB level at 5 nM after 4 hrs by Western blot analysis; format: cell-based; details: filed as activator
[5] = system: SH-SY5Y; assay: Neuroprotective activity against corticosterone-induced neurotoxicity in human SH-SY5Y cells assessed as induction of BDNF neurotropic response at 5 nM preincubated for 2 hrs followed by corticosterone addition and measured after 4 hrs by ELISA; format: functional, cell-based; details: time 6.0 hrs
[6] = target: BDNF/NT-3 growth factors receptor (Homo sapiens) (UniProt Q16620); assay: Induction of TrkB activation in human SH-SY5Y cells assessed as increase in Akt phosphorylation at 10 uM after 4 hrs by Western blot analysis; format: cell-based; details: filed as activator
[7] = system: N2a; assay: Neuroprotective activity against corticosterone-induced neurotoxicity in mouse N2a cells assessed as increase in cell viability at 10 uM preincubated for 24 hrs followed by corticosterone addition and measured after 24 hrs; format: functional, cell-based; details: time 48.0 hrs
Procedure, shortened: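 Mouse neuroblastoma N2a cells were pretreated with test compound for 24 hrs. They were then co-treated with the neurotoxin, printed as cortisone, at 400 μM for a further 24 hrs before neuroprotection was assessed. P value thresholds were ≤0.05, <0.01 and 0.001.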

[8] = target: BDNF/NT-3 growth factors receptor (Homo sapiens) (UniProt Q16620); assay: Induction of TrkB activation in human SH-SY5Y cells assessed as increase in phosphorylated TrkB level at 10 uM after 4 hrs by Western blot analysis; format: cell-based; details: filed as activator
[9] = system: SH-SY5Y; assay: Neuroprotective activity against corticosterone-induced neurotoxicity in human SH-SY5Y cells assessed as induction of BDNF neurotropic response at 10 uM preincubated for 2 hrs followed by corticosterone addition and measured after 4 hrs by ELISA; format: functional, cell-based; details: time 6.0 hrs
[10] = target: BDNF/NT-3 growth factors receptor (Homo sapiens) (UniProt Q16620); assay: Induction of TrkB activation in human SH-SY5Y cells assessed as increase in ERK1/2 phosphorylation at 10 uM after 4 hrs by Western blot analysis; format: cell-based; details: filed as activator

Measured: Activity

BDNF/NT-3 growth factors receptor (Homo sapiens), sequence (Q16620 32-822 limits assumed): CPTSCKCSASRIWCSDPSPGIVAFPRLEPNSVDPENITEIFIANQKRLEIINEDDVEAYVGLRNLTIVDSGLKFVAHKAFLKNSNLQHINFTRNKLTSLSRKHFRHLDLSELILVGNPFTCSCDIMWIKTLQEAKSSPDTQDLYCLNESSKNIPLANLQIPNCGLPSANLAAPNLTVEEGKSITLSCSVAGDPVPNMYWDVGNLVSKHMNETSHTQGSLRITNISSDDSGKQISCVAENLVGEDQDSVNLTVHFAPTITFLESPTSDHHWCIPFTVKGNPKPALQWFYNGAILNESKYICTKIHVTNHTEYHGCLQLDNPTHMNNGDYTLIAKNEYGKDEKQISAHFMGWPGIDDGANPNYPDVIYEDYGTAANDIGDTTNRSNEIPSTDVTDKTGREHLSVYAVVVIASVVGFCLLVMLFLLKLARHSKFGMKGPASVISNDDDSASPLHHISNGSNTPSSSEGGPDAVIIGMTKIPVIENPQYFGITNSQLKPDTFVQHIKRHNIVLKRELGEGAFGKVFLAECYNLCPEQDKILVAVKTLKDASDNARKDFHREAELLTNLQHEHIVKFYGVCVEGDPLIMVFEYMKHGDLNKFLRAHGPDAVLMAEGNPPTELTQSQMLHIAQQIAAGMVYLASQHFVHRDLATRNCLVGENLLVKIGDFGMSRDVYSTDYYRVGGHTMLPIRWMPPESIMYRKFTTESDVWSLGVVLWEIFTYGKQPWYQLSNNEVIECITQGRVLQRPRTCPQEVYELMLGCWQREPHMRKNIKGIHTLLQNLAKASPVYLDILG

O=c1cc(-c2ccccc2)oc2c(O)c(O)ccc12
active: [1] | [2] | [3] | [4] | [5]

OCCc1ccc(O)cc1
active: [6] | [7] | [8] | [9] | [10]

OCCc1c[nH]c2ccccc12
active: [6] | [7] | [8] | [9] | [10]
